Reference: ChEMBL document CHEMBL4513216, “Probing the Open Global Health Chemical Diversity Library for Multistage-Active Starting Points for Next-Generation Antimalarials” (ACS Infect Dis, 2020)

Experiment: Toxicity liver stage against HepG2, at 10uM
Format: cell-based
Design: test concentration 10 uM, cell line HepG2-A16-CD81EGFP
Conditions: human, HepG2-A16-CD81EGFP cells; read-out: INHIBITION
Summary of the method: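 Uninfected HepG2-A16-CD81EGFP cells, 3 × 10^3 per well, 1536-well, plated on prespotted compound at 10 μM final, parasite-free screening media added to match infected plates; puromycin 10 μM positive, DMSO 0.5% negative; run in parallel with 48 h PbLuc assay at 37 °C, 5% CO2; viability by CellTiter-Glo luminescence, normalized to controls.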

Row | SMILES | cytotoxicity at 10 µM [%]
1 | COc1ccc(C2CC(=O)Nc3nc(N4CCOCC4)sc32)cc1 (centres undefined) | 10.8
2 | Cn1cccc(NC(=O)COc2ccc(Br)cc2)c1=O | 8.35
3 | CC(C)c1nc(C2CCCN(C(=O)CN(C)S(C)(=O)=O)C2)no1 (centres undefined) | -0.304
4 | Cc1cc(NCc2cn(C)nc2-c2cccnc2)n(C)n1 | 12
5 | CC(C)c1ncc(C(=O)N(C)c2ccc(Br)cn2)s1 | 9.12
6 | COCCOc1ccc(NCc2cccc3cn[nH]c23)cn1 | 5.04
7 | CC(c1ccc(Cl)cc1)N1CCN(CCS(N)(=O)=O)CC1 (centres undefined) | -1.37
8 | COc1ccc(S(=O)(=O)NCC(N)c2ccccc2)c(C)c1 (centres undefined) | 0.0381
9 | O=C(NC1CC1)c1cc(NC(=O)N2CCCC(O)C2)ccc1Cl (centres undefined) | -15.5
10 | Cc1ccccc1OCCN1CCCC1CS(N)(=O)=O (centres undefined) | 18.3
11 | Cc1cc(C#N)ccc1S(=O)(=O)NCc1cnc(N(C)C)n1C | -2.64
12 | CCc1ccccc1OCCCN(C)C(=O)C1CCCN1C(N)=O (centres undefined) | 0.369
13 | CCc1ncncc1C(=O)NCCNC(=O)c1ccc(C)c(F)c1 | 7.67
14 | Cn1cc(CN2C[C@@H]3COC[C@]3(C(=O)N3CCCO3)C2)cn1 | 12.1
15 | COCC(C)NC(=O)CN1CCCC1 (centres undefined) | -7.42
16 | CCC(C(=O)NCC1CCN(c2ccncc2)CC1)N(C)C (centres undefined) | 15
17 | O=C(O)CCc1cc2n(n1)CCCN(C(=O)c1cc3ccccc3s1)C2 | 0.45
18 | COc1cccc(CN2CCCC2c2ccc[nH]2)c1 (centres undefined) | -1.38
19 | CNc1nc(C(=O)NCc2cccnc2N(C)C2CCCCC2)cs1 | -5.35
20 | c1cncc(NCCNC2CSCCSC2)c1 | 15.8
21 | Cc1nnc(CN2CCCC2c2c(C)nn(C)c2Cl)o1 (centres undefined) | 0.174

Row | SMILES | cytotoxicity at 10 µM [%]
22 | Cc1nc(CN2CCOCC3(CCN(c4ncccn4)CC3)C2)cs1 | 14.9
23 | Cc1nc(CNC(=O)CCN2CCN(c3ccccc3)CC2)oc1C | -4.04
24 | CCOC1CC2(CCN(Cc3nccn3C)CC2)C1 | -144
25 | COc1cc(C(=O)Nc2nc(C)no2)ccc1OC(F)F | -4.29
26 | CCc1cc(N(C)Cc2ccnc(C)c2)n2nc(C)c(C)c2n1 | 61.6
27 | Cc1noc(C)c1CN1CCCC(c2noc(C3CC3)n2)C1 (centres undefined) | -12.8
28 | CC(C#N)CNS(=O)(=O)c1ccc(F)c(Br)c1 (centres undefined) | -1.69
29 | O=C(c1ccoc1)N1CCC2(C1)CN(c1ncc(F)cn1)C2 | -0.472
30 | COc1ccc(CNc2c(C)nn(C(C)C)c2C)cc1 | -37.1
31 | c1cncc(-c2ccc3c(c2)CCC32CCN(Cc3nccs3)CC2)c1 | 36
32 | Cc1nnc([C@]23COC[C@H]2CN(S(=O)(=O)c2cccnc2)C3)o1 | -97.8
33 | CCN1C(=O)CC(c2ccccc2)C12CCN(c1ncc(C)cn1)CC2 (centres undefined) | -2.6
34 | Cc1ncncc1C(=O)N1CCCC1c1c(C)nn(C)c1Cl (centres undefined) | -12.2
35 | Cn1cnc2c1C(COCC1CCOCC1)CN(C(=O)C1CC=CC1)C2 (centres undefined) | -75.5
36 | CS(=O)(=O)N1CCOCC2(CCN(C(=O)c3cnccn3)CC2)C1 | -0.152
37 | Cc1cccc(N2CCC3(CCCN3Cc3c(C)nn(C)c3C)CC2)n1 | -8.35
38 | Cc1cc(NC(=O)CN(C)CC2CCCN2c2cccnn2)n(C)n1 (centres undefined) | 7.85
39 | CCNc1ncc(C(=O)NCCCc2ccncc2)cn1 | 0.562
40 | O=C(c1cc(-n2cccc2)ccc1Cl)N1CCC2(CC1)OCCO2 | -7.58
41 | NC(=O)C1CCN(CCc2ccc(NCc3cscn3)cc2)CC1 | 3.69
42 | CSc1ccc(OCCN2CCC(n3cncn3)CC2)cc1 | -12.6

Row | SMILES | cytotoxicity at 10 µM [%]
43 | O=C(O)CCc1cc2n(n1)CCCN(C(=O)c1ccc(F)cc1F)C2 | -0.168
44 | Cc1cccc(C(C)NCC2CCS(=O)(=O)CC2)c1 (centres undefined) | -2.67
45 | CN(C)CCN1C(=O)CCC12CCCN(C(=O)CC1CC1)CC2 (centres undefined) | -1.48
46 | CN(Cc1ccsc1)C(=O)Nc1ccc(N(C)C)nc1 | -3.08
47 | CCCc1cc(C(=O)NCCCn2nnc3ccccc32)no1 | -12.5
48 | Cc1nc(NC(=O)c2c(-n3cnnn3)sc3c2CCCC3)sc1C | 2.03
49 | CN(CC(=O)N1CCCC(n2ccnc2)C1)c1cnccn1 (centres undefined) | 1.41
50 | Cn1cnc2ccc(NC(=O)CC3CCN(S(C)(=O)=O)CC3)cc21 | 22.6
51 | Cc1cc2ccccc2n1CCC(=O)NCCS(C)(=O)=O | -5.79
52 | Cc1ccc(CNC2CCc3[nH]c(=O)ccc3C2)cc1C (centres undefined) | 0.354
53 | NS(=O)(=O)c1cnn(CCC(=O)N(C2CCCCC2)C2CC2)c1 | -0.157
54 | CC(C)CS(=O)(=O)Nc1ccc([C@H]2OCC(=O)N[C@@H]2CO)cc1 | 2.79
55 | O=C(CCN1CCOC1=O)N(Cc1ccncc1)CC1CCCO1 (centres undefined) | 0.606
56 | CN(Cc1nc(N)c2ccccc2n1)CC1CCCN1c1cccnn1 (centres undefined) | -1.4
57 | CC(Cn1cncn1)NCCN1CCc2ccccc2C1 (centres undefined) | -1.27
58 | CCc1cc(=O)[nH]c(-c2ccc(NCCc3ccc(O)cc3)nc2)n1 | 61.1
59 | CCCn1ncc(C(=O)N(C)Cc2n[nH]c3c2CCC3)c1C | 0.213
60 | Cc1nc(CCCNC(=O)c2c(F)cccc2Br)n[nH]1 | -1.39
61 | CCc1nccn1-c1cccc(C2CCN(C(=O)COC)CC2)n1 | -14.9
62 | COC(=O)c1cccc2nc([C@H]3CCN(C4CCN(C)CC4)C3)oc12 | -3.54
63 | COc1ccc(C(C)NC(=O)N2CCNC(=O)CC2)cc1F (centres undefined) | 13.5

Row | SMILES | cytotoxicity at 10 µM [%]
64 | COc1ccccc1C(NC(=O)NC1CC1)c1noc(C)n1 (centres undefined) | -4.12
65 | COCC(=O)N1CCCC(C(=O)c2cnn(-c3ccc(F)cc3)c2N)C1 (centres undefined) | 9.71
66 | OCCC1CN(c2nc(-c3cccnc3)nc3c2CCNCC3)CCO1 (centres undefined) | -2.64
67 | CSc1cccc(NC(=O)CCC(=O)Nc2nccs2)c1 | -5.05
68 | CCc1ncnc(N2CCOCC2C2CC2)c1F (centres undefined) | -6.62
69 | Cc1ccc(C(=O)N2CCC3(CCC(=O)N(CC(N)=O)C3)CC2)c(O)c1 | -11.5
70 | Cc1nn2c(NCC(=O)NC3CC3)cc(-c3ccccc3)nc2c1C | -5.1
71 | CCC(NC(=O)c1nn(C)cc1C(=O)O)c1ccccc1 (centres undefined) | -7.41
72 | CC(C)(C)C(O)CCNC(=O)c1ccc(F)cc1Cl (centres undefined) | 0.0701
73 | Cn1nc2c(cc1=O)CN(Cc1nc(C3CC3)no1)CC2 | -10.8
74 | CC(Cc1cccc(F)c1)C(=O)NS(=O)(=O)c1ccc(F)cc1 (centres undefined) | 5.58
75 | CC1c2ncc(Cn3cncn3)n2CCN1C(=O)C1CCOCC1 (centres undefined) | -13
76 | COc1ccc(OCCN(C)S(=O)(=O)N2CCOCC2)cc1 | 3.11
77 | CNC(=O)CN1CCC(CN(C)Cc2ccncc2Cl)CC1 | -2.87
78 | COc1cccc(C2CC(=O)Nc3nc(N)sc32)c1OC (centres undefined) | 3.74
79 | CN1CCc2nc(C3CCN(C(=O)CCC4CCCC4)CC3)ncc2C1 | -3.06
80 | OC(COCc1ccccc1)CSc1nnc(C2CC2)n1C1CC1 (centres undefined) | 4.93
81 | Cc1nc(C)c(CN2CCOC[C@H](Oc3ccc(S(C)(=O)=O)cc3)C2)s1 | 5.25
82 | CC(=O)N1CC[C@H]2C(=O)N(c3ccsc3)CCO[C@H]2C1 | 4.47
83 | Cc1nc2cc(O)nn2c(C)c1CCC(=O)NCc1cc(Br)cs1 | -3.04
84 | CC(=O)c1ccc(Nc2nc(N)nc3c2nc(C)n3C)cc1 | -8.23
